According to ChEMBL document CHEMBL1212762, “In vivo activity of ceftobiprole in murine skin infections due to Staphylococcus aureus and Pseudomonas aeruginosa” (Antimicrob Agents Chemother, 2010):

What was measured:
[1] = test system: Pseudomonas aeruginosa; experiment: Antimicrobial activity against Pseudomonas aeruginosa OC 4351 infected in immunocompromized SKH1 mouse assessed as lesion volume at 1.6 mg/kg/day, sc measured after 48 hrs postinfection (reference value: 2234 mm3); type: functional; conditions: route subcutaneous
[2] = test system: Pseudomonas aeruginosa; experiment: Antimicrobial activity against Pseudomonas aeruginosa OC 4351 infected in immunocompromized SKH1 mouse assessed as lesion volume at 6.2 mg/kg/day, sc measured after 48 hrs postinfection (reference value: 2234 mm3); type: functional; conditions: route subcutaneous
[3] = test system: Pseudomonas aeruginosa; experiment: Antimicrobial activity against Pseudomonas aeruginosa OC 4351 infected in immunocompromized SKH1 mouse assessed as lesion volume at 25 mg/kg/day, sc measured after 48 hrs postinfection (reference value: 2234 mm3); type: functional; conditions: route subcutaneous
[4] = test system: Pseudomonas aeruginosa; experiment: Antimicrobial activity against Pseudomonas aeruginosa OC 4351 infected in immunocompromized SKH1 mouse assessed as lesion volume at 100 mg/kg/day, sc measured after 48 hrs postinfection (reference value: 2234 mm3); type: functional; conditions: route subcutaneous
[5] = test system: Pseudomonas aeruginosa; experiment: Antimicrobial activity against Pseudomonas aeruginosa OC 4354 infected in immunocompromized SKH1 mouse assessed as lesion volume at 1.6 mg/kg/day, sc measured after 48 hrs postinfection (reference value: 2195 mm3); type: functional; conditions: route subcutaneous
[6] = test system: Pseudomonas aeruginosa; experiment: Antimicrobial activity against Pseudomonas aeruginosa OC 4354 infected in immunocompromized SKH1 mouse assessed as lesion volume at 6.2 mg/kg/day, sc measured after 48 hrs postinfection (reference value: 2195 mm3); type: functional; conditions: route subcutaneous
[7] = test system: Pseudomonas aeruginosa; experiment: Antimicrobial activity against Pseudomonas aeruginosa OC 4354 infected in immunocompromized SKH1 mouse assessed as lesion volume at 25 mg/kg/day, sc measured after 48 hrs postinfection (reference value: 2195 mm3); type: functional; conditions: route subcutaneous
[8] = test system: Pseudomonas aeruginosa; experiment: Antimicrobial activity against Pseudomonas aeruginosa OC 4354 infected in immunocompromized SKH1 mouse assessed as lesion volume at 100 mg/kg/day, sc measured after 48 hrs postinfection (reference value: 2195 mm3); type: functional; conditions: route subcutaneous
[9] = test system: Pseudomonas aeruginosa; experiment: Antimicrobial activity against Pseudomonas aeruginosa OC 4351 infected in immunocompromized SKH1 mouse assessed as log change in bacterial colony forming unit at 1.6 mg/kg/day, sc; type: functional; conditions: route subcutaneous
Summary of the method: (§1)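 Female SKH1 hairless mice made neutropenic with ip cyclophosphamide (150 mg/kg 5 days and 100 mg/kg 1 day before infection). 0.2 ml s.c. Cytodex bead (0.1% vol/vol) inoculum in BHI: OC 4351 left flank, OC 4354 right flank. Drug s.c. at 1, 3, 25, 27 h postinfection. Killed at 48 h; skin homogenised in saline, plated on TSA 18 h 37°C; Δlog CFU/g versus inoculum. 5 mice/dose, run twice.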

[10] = test system: Pseudomonas aeruginosa; experiment: Antimicrobial activity against Pseudomonas aeruginosa OC 4351 infected in immunocompromized SKH1 mouse assessed as log change in bacterial colony forming unit at 25 mg/kg/day, sc; type: functional; conditions: route subcutaneous; summary of the method: as §1
[11] = test system: Pseudomonas aeruginosa; experiment: Antimicrobial activity against Pseudomonas aeruginosa OC 4351 infected in immunocompromized SKH1 mouse assessed as log change in bacterial colony forming units at 25 mg/kg/day, sc; type: functional; conditions: route subcutaneous; summary of the method: as §1
[12] = test system: Pseudomonas aeruginosa; experiment: Antimicrobial activity against Pseudomonas aeruginosa OC 4351 infected in immunocompromized SKH1 mouse assessed as log change in bacterial colony forming unit at 100 mg/kg/day, sc; type: functional; conditions: route subcutaneous; summary of the method: as §1
[13] = test system: Pseudomonas aeruginosa; experiment: Antimicrobial activity against Pseudomonas aeruginosa OC 4354 infected in immunocompromized SKH1 mouse assessed as log change in bacterial colony forming unit at 1.6 mg/kg/day, sc; type: functional; conditions: route subcutaneous; summary of the method: as §1
[14] = test system: Pseudomonas aeruginosa; experiment: Antimicrobial activity against Pseudomonas aeruginosa OC 4354 infected in immunocompromized SKH1 mouse assessed as log change in bacterial colony forming unit at 6.2 mg/kg/day, sc; type: functional; conditions: route subcutaneous; summary of the method: as §1
[15] = test system: Pseudomonas aeruginosa; experiment: Antimicrobial activity against Pseudomonas aeruginosa OC 4354 infected in immunocompromized SKH1 mouse assessed as log change in bacterial colony forming unit at 25 mg/kg/day, sc; type: functional; conditions: route subcutaneous; summary of the method: as §1
[16] = test system: Pseudomonas aeruginosa; experiment: Antimicrobial activity against Pseudomonas aeruginosa OC 4354 infected in immunocompromized SKH1 mouse assessed as log change in bacterial colony forming unit at 100 mg/kg/day, sc; type: functional; conditions: route subcutaneous; summary of the method: as §1
[17] = fT>MIC in Pseudomonas aeruginosa OC 4351 infected sc dosed SKH1 mouse at 50 mg/kg, sc administered twice at 1 and 3 hrs after infection; type: functional; conditions: route subcutaneous
[18] = fT>MIC in Pseudomonas aeruginosa OC 4354 infected sc dosed SKH1 mouse at 50 mg/kg, sc administered twice at 1 and 3 hrs after infection; type: functional; conditions: route subcutaneous
[19] = fT>MIC in Pseudomonas aeruginosa OC 4351 infected sc dosed SKH1 mouse administered in 24 hrs dosing interval; type: functional
[20] = fT>MIC in Pseudomonas aeruginosa OC 4354 infected sc dosed SKH1 mouse administered in 24 hrs dosing interval; type: functional
Summary of the method: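 Plasma levels came from female hairless SKH1 mice given single s.c. doses at the nape 24 h after flank s.c. infection with Cytodex beads. S. aureus work used immunocompetent mice. P. aeruginosa work used mice made neutropenic with cyclophosphamide i.p., 150 mg/kg at day −5 and 100 mg/kg at day −1. Drug assayed by HPLC with diode-array detection. Noncompartmental analysis.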

[21] = Half life in immunocompromized SKH1 mouse plasma at 50 mg/kg, sc; type: ADME, organism-based; set-up: dose 50 mg/kg, route subcutaneous
[22] = Half life in immunocompromized SKH1 mouse plasma at 12.5 mg/kg, sc; type: ADME, organism-based; set-up: dose 12.5 mg/kg, route subcutaneous
Summary of the method: (§2)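 Female SKH1 hairless mice, immunocompetent or cyclophosphamide-neutropenic, infected s.c. with MRSA OC 8525 or P. aeruginosa OC 4354 on the Cytodex beads (left flank), sterile beads on the right. Single dose 24 h later: s.c. at the nape, or linezolid 50 mg/kg oral. Plasma and skin (DMSO homogenate) sampled over time, HPLC with diode array.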

[23] = Tmax in immunocompromized SKH1 mouse plasma at 50 mg/kg, sc; type: ADME, organism-based; set-up: dose 50 mg/kg, route subcutaneous; summary of the method: as §2
[24] = Tmax in immunocompromized SKH1 mouse plasma at 12.5 mg/kg, sc; type: ADME, organism-based; set-up: dose 12.5 mg/kg, route subcutaneous; summary of the method: as §2
[25] = test system: Plasma; experiment: fCmax in immunocompromized SKH1 mouse plasma at 50 mg/kg, sc; type: ADME, organism-based; set-up: dose 50 mg/kg, route subcutaneous; conditions: in vivo; summary of the method: as §2
[26] = test system: Plasma; experiment: fCmax in immunocompromized SKH1 mouse plasma at 12.5 mg/kg, sc; type: ADME, organism-based; set-up: dose 12.5 mg/kg, route subcutaneous; conditions: in vivo; summary of the method: as §2
[27] = test system: Plasma; experiment: fAUC (0-infinity) in immunocompromized SKH1 mouse plasma at 50 mg/kg, sc; type: ADME, organism-based; set-up: dose 50 mg/kg, route subcutaneous; conditions: in vivo; summary of the method: as §2
[28] = test system: Plasma; experiment: fAUC (0-infinity) in immunocompromized SKH1 mouse plasma at 12.5 mg/kg, sc; type: ADME, organism-based; set-up: dose 12.5 mg/kg, route subcutaneous; conditions: in vivo; summary of the method: as §2
[29] = test system: Pseudomonas aeruginosa; experiment: Antimicrobial activity against Pseudomonas aeruginosa OC 4351 assessed as inhibition of growth by broth microdilution method; type: functional
[30] = test system: Pseudomonas aeruginosa; experiment: Antimicrobial activity against Pseudomonas aeruginosa OC 4354 assessed as inhibition of growth by broth microdilution method; type: functional

C[C@@H](O)[C@H]1C(=O)N2C(C(=O)O)=C(S[C@@H]3CN[C@H](C(=O)N(C)C)C3)[C@H](C)[C@H]12 [MEROPENEM]
Activity [1]: 1190 mm3 | Activity [2]: 992 mm3 | Activity [3]: 862 mm3 | Activity [4]: 602 mm3 | Activity [5]: 1316 mm3 | Activity [6]: 1030 mm3 | Activity [7]: 926 mm3 | Activity [8]: 810 mm3 | deltalog10CFU [9]: 0.2 | deltalog10CFU [10]: 0.2 | deltalog10CFU [11]: -0.9 | deltalog10CFU [12]: -1 | deltalog10CFU [13]: 0.7 | deltalog10CFU [14]: 0.5 | deltalog10CFU [15]: -1.1 | deltalog10CFU [16]: -1.1 | fT>MIC [17]: 2 h | fT>MIC [18]: 1.9 h | fT>MIC [19]: 8.5% | fT>MIC [20]: 8% | half-life [21]: 8.6 min | half-life [22]: 13.6 min | Tmax [23]: 7.5 min | Tmax [24]: 7.5 min | fCmax [25]: 72 µg/mL | fCmax [26]: 11 µg/mL | fAUC [27]: 1837 µg·min/mL | fAUC [28]: 268 µg·min/mL | MIC [29]: 0.12 µg/mL | MIC [30]: 0.5 µg/mL
